Experimental data taken from ChEMBL document CHEMBL5108061, “Lectin-Targeted Prodrugs Activated by Pseudomonas aeruginosa for Self-Destructive Antibiotic Release” (J Med Chem, 2022).
In brackets after ≈: the same amount, converted by molar mass.

Key:
[1] = system: Pseudomonas aeruginosa; test: Antibacterial activity against Pseudomonas aeruginosa PA14 assessed inhibition of bacterial growth incubated for 18 to 20 hrs by broth microdilution method; type: functional; details: time 18-20 hrs
How it was run: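 Broth microdilution per EUCAST in Müller-Hinton broth II, no matrix preincubation. […] Inoculum from overnight LB-agar colonies adjusted to OD600 0.08–0.13, diluted 1:100, final 5 × 10^5 cfu/mL.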

[2] = biological target: T1, PA-I galactophilic lectin (Pseudomonas aeruginosa (strain ATCC 15692 / PAO1 / 1C / PRS 101 / LMG12228), UniProt Q05097); test: Competitive binding affinity to recombinant Pseudomonas aeruginosa LecA expressed in Escherichia coli BL21(DE3) incubated for 30 to 60 mins by fluorescent polarization assay
T1 sequence (Q05097 whole entry): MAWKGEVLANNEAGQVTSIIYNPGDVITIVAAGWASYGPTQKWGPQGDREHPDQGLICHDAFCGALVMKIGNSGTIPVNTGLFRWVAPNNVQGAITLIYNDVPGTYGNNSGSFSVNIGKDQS
How it was run: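 Recombinant LecA (E. coli BL21(DE3), galactosyl-sepharose purified) at 40 μM with 20 nM fluorescein-galactoside reporter in TBS/Ca pH 7.4; compounds serially diluted with 30% DMSO co-solvent, technical triplicates; 30–60 min at 22 °C; fluorescence polarization (ex 485/em 535); four-parameter fit with plateaus fixed by pNP-β-D-Gal control; ≥3 independent experiments.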

[3] = biological target: Elastase (Pseudomonas aeruginosa (strain ATCC 15692 / PAO1 / 1C / PRS 101 / LMG12228), UniProt P14756); test: Prodrug activation assessed as LasB-mediated drug release in Pseudomonas aeruginosa PA14 cell supernatant in presence of human blood plasma and measured for 3 hrs by HPLC-MS analysis; type: cell-free
Sequence of Elastase (P14756 whole entry): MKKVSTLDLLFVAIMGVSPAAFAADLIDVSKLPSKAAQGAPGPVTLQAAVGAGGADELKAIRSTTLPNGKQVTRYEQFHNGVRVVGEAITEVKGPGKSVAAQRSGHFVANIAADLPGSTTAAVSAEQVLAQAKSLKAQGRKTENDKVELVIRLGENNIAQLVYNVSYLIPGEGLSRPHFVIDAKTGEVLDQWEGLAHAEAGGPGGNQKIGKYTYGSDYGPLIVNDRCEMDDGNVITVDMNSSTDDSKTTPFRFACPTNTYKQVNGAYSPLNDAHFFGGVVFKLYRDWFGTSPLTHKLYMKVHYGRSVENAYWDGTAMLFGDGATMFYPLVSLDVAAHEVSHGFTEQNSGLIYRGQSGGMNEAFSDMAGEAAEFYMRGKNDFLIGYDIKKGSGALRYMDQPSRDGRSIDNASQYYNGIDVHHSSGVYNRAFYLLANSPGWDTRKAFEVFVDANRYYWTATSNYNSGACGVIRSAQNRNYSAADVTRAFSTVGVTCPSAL

[4] = Stability of compound in human blood plasma spiked with Pseudomonas aeruginosa PA14 matrix assessed as hydrolysis of prodrug and measured upto 3 hrs by HPLC-MS/MS analysis; type: ADME, cell-free
[5] = system: Pseudomonas aeruginosa; test: (§1) Antibacterial activity against Pseudomonas aeruginosa PA14 assessed inhibition of bacterial growth preincubated for 10 mins in PBS buffer followed by overnight grown bacterial culture addition incubated for 18 to 20 hrs by broth microdilution method; type: functional
How it was run: (§2)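 Prodrug serial dilutions in PBS/20% DMSO (1 mM to 1.9 μM) were diluted about 1:20 into matrix. Matrices: plasma 5 mL + PA14 LB-culture sterile filtrate 1 mL + PBS 4 mL; filtrate 1 mL + PBS 9 mL; PBS alone; plasma 5 mL + LB 1 mL + PBS 4 mL. Preincubation was 3 h at 37 °C, or <10 min at room temperature.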

[6] = system: Pseudomonas aeruginosa; test: (§3) Antibacterial activity against Pseudomonas aeruginosa PA14 assessed inhibition of bacterial growth preincubated for 3 hrs in PBS buffer followed by overnight grown bacterial culture addition incubated for 18 to 20 hrs by broth microdilution method; type: functional; details: time 21-23 hrs; how it was run: as §2
[7] = system: Pseudomonas aeruginosa; test: as §1, with “mins in matrix containing human blood plasma spiked with Pseudomonas aeruginosa cell culture supernatant” for “mins”; type: functional; how it was run: as §2
[8] = system: Pseudomonas aeruginosa; test: (§4) Antibacterial activity against Pseudomonas aeruginosa PA14 assessed inhibition of bacterial growth preincubated for 3 hrs in matrix containing 50% human blood plasma and 10% Pseudomonas aeruginosa cell culture supernatant in PBS followed by overnight grown bacterial culture addition incubated for 18 to 20 hrs by broth microdilution method; type: functional; details: time 21-23 hrs; how it was run: as §2
[9] = system: Pseudomonas aeruginosa; test: as §4, with “containing” for “containing 50%”, “spiked with” for “and 10%”, “PBS buffer” for “PBS”; type: functional; how it was run: as §2
[10] = system: Pseudomonas aeruginosa; test: as §3, with “3 hrs in matrix containing Pseudomonas aeruginosa cell culture supernatant in PBS” for “3 hrs in PBS”; type: functional; details: time 21-23 hrs; how it was run: as §2
[11] = system: Pseudomonas aeruginosa; test: (§5) Antibacterial activity against Pseudomonas aeruginosa PA14 assessed inhibition of bacterial growth preincubated for 10 mins in matrix containing human blood plasma spiked with fresh LB medium in PBS followed by overnight grown bacterial culture addition incubated for 18 to 20 hrs by broth microdilution method; type: functional; how it was run: as §2
[12] = system: Pseudomonas aeruginosa; test: as §5, with “3 hrs” for “10 mins”; type: functional; details: time 21-23 hrs; how it was run: as §2
[13] = biological target: Fucose-binding lectin PA-IIL (Pseudomonas aeruginosa (strain ATCC 15692 / DSM 22644 / CIP 104116 / JCM14847 / LMG 12228 / 1C / PRS 101 / PAO1), UniProt Q9HYN5); test: Competitive binding affinity to recombinant Pseudomonas aeruginosa PAO1 LecB expressed in Escherichia coli BL21(DE3) incubated for 4 to 8 hrs by fluorescent polarization assay
Sequence of Fucose-binding lectin PA-IIL (Q9HYN5 whole entry): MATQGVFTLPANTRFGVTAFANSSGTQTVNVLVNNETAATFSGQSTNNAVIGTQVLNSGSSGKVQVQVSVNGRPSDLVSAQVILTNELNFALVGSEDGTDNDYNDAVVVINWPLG

[14] = Stability in mouse plasma assessed as half life at 1 uM and measured upto 240 mins by HPLC-MS/MS analysis; type: ADME, cell-free; details: 4 h
How it was run: (§6)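 Compound at 1 μM final in prewarmed mouse or human plasma (pH 7.4), 37 °C, sampled at 0–240 min; extracted with acetonitrile containing caffeine internal standard; HPLC-MS/MS, peak area normalized to internal standard and time 0; procaine and procainamide controls; ≥3 independent repeats.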

[15] = Stability in human plasma assessed as half life at 1 uM and measured upto 240 mins by HPLC-MS/MS analysis; type: ADME, cell-free; details: 4 h; how it was run: as §6
[16] = Protein binding in CD-1 mouse plasma at 1 uM incubated for incubated for 2 hrs by HPLC-MS/MS analysis; type: ADME, cell-free
How it was run: (§7)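 Rapid equilibrium dialysis; compound at 1 μM final in pooled CD-1 mouse plasma or pooled mixed-gender human plasma, dialysed against buffer; naproxen as high-binding control.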

[17] = Protein binding in human plasma at 1 uM incubated for incubated for 2 hrs by HPLC-MS/MS analysis; type: ADME, cell-free; how it was run: as §7
[18] = system: A549; test: Cytotoxicity against human A549 cells assessed as reduction in cell viability incubated for 24 hrs by MTT assay
[19] = Drug uptake in human A549 cells assessed as intracellular accumulation at 10 ug/ml incubated for 15 to 60 mins by HPLC-MS/MS analysis; type: ADME, cell-based; details: time 15-60 min, dose 10 µg/ml
How it was run: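 A549 cells grown to 95% confluence in DMEM/10% FCS, exposed to 10 μg/mL compound for 15, 30 and 60 min at 37 °C; washed twice with PBS, lysed in MeOH; medium, washes and extracts extracted with MeOH containing caffeine internal standard and quantified by HPLC-MS/MS against calibration/QC samples; technical duplicates, two biological replicates.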

| Structure (SMILES) | MIC [1] [µM] | IC50 [2] [µM] | Drug metabolism [3] | Stability [4] | MIC [5] [µM] | MIC [6] [µM] | MIC [7] [µM] | MIC [8] [µM] | MIC [9] [µM] | MIC [10] [µM] | MIC [11] [µM] | MIC [12] [µM] | IC50 [13] [µM] | t1/2 [14] [h] | t1/2 [15] [h] | PPB [16] [%] | PPB [17] [%] | IC50 [18] [µM] | Drug uptake [19] [ng/mL] |
| --- | --- | --- | --- | --- | --- | --- | --- | --- | --- | --- | --- | --- | --- | --- | --- | --- | --- | --- | --- |
| NC[C@@H]1CCN(c2cc3c(cc2F)c(=O)c(C(=O)O)cn3C2CC2)C1 | 0.29 (≈ 0.1 µg/mL) |  |  |  |  |  |  |  |  |  |  |  |  |  |  |  |  |  |  |
| CC(C)C[C@H](NC(=O)CNC(=O)[C@H](C)NC(=O)c1ccc(S[C@@H]2O[C@H](CO)[C@H](O)[C@H](O)[C@H]2O)cc1)C(=O)N[C@@H](C)C(=O)NC[C@@H]1CCN(c2cc3c(cc2F)c(=O)c(C(=O)O)cn3C2CC2)C1 |  | 28 | Metabolite_Detected | Stable | > 25 | > 25 | 3.13 (≈ 2.99 µg/mL) | 1.56 (≈ 1.49 µg/mL) | 1.56 (≈ 1.49 µg/mL) | 1.56 (≈ 1.49 µg/mL) | > 25 | 12.5 (≈ 12 µg/mL) |  |  |  |  |  |  |  |
| CC(C)C[C@H](NC(=O)CNC(=O)[C@H](C)NC(=O)c1ccc(S[C@@H]2O[C@H](CO)[C@H](O)[C@H](O)[C@H]2O)cc1)C(=O)N[C@@H](C)C(=O)N1CCN(c2cc3c(cc2F)c(=O)c(C(=O)O)cn3C2CC2)CC1 |  | 31.7 | Metabolite_Notdetected | Stable | > 25 | > 25 | ≥ 25 | ≥ 25 | ≥ 25 | ≥ 25 | > 25 | ≥ 25 |  |  |  |  |  |  |  |
| CC(C)C[C@H](NC(=O)CNC(=O)[C@H](C)NC(=O)c1ccc(S(=O)(=O)NC[C@H]2O[C@@H](C)[C@@H](O)[C@@H](O)[C@@H]2O)cc1)C(=O)N[C@@H](C)C(=O)N[C@H]1CCN(c2cc3c(cc2F)c(=O)c(C(=O)O)cn3C2CC2)C1 |  |  | Metabolite_Detected | Stable | > 25 | > 25 | 0.78 (≈ 0.77 µg/mL) | 0.1 (≈ 0.0987 µg/mL) | 1.56 (≈ 1.54 µg/mL) | 0.39 (≈ 0.385 µg/mL) | ≥ 25 | 0.78 (≈ 0.77 µg/mL) | 3.59 | 1.23 | 2.25 | 30.1 | 51.1 | > 50 | 55 |
| CC(C)C[C@H](NC(=O)CNC(=O)[C@H](C)NC(=O)c1ccc(S(=O)(=O)NC[C@H]2O[C@@H](C)[C@@H](O)[C@@H](O)[C@@H]2O)cc1)C(=O)N[C@@H](C)C(=O)NC[C@@H]1CCN(c2cc3c(cc2F)c(=O)c(C(=O)O)cn3C2CC2)C1 |  |  | Metabolite_Detected | Stable | > 25 | > 25 | 3.13 (≈ 3.13 µg/mL) | 1.56 (≈ 1.56 µg/mL) | 3.13 (≈ 3.13 µg/mL) | 1.56 (≈ 1.56 µg/mL) | ≥ 25 | 12.5 (≈ 12.5 µg/mL) | 4.29 |  |  |  |  |  |  |
| O=C(O)c1cn(C2CC2)c2cc(N3CCNCC3)c(F)cc2c1=O [CIPROFLOXACIN] | 0.125 (≈ 0.0414 µg/mL) |  |  |  | 0.125 (≈ 0.0414 µg/mL) | 0.125 (≈ 0.0414 µg/mL) | 0.25 (≈ 0.0828 µg/mL) | 0.156 (≈ 0.0517 µg/mL) |  |  | 0.156 (≈ 0.0517 µg/mL) | 0.156 (≈ 0.0517 µg/mL) |  |  |  |  |  |  |  |
